Source: ChEMBL document CHEMBL1137681, “Design, synthesis and characterization of N9/N7-substituted 6-aminopurines as VEGF-R and EGF-R inhibitors” (Eur J Med Chem, 2009)
Calls of active or inactive are those of the source. The calls are words filed in the database; no cut-off is given here.

What was measured:
[1] = target: Mitogen-activated protein kinase kinase kinase 8 (Homo sapiens) (UniProt P41279); test: Inhibition of COT
[2] = target: T1, Proto-oncogene tyrosine-protein kinase Src (Homo sapiens, UniProt P12931); test: Inhibition of SRC
[3] = target: Vascular endothelial growth factor receptor 2 (Homo sapiens, UniProt P35968); test: Inhibition of VEGFR2
[4] = target: T2, NUAK family SNF1-like kinase 1 (Homo sapiens) (UniProt O60285); test: Inhibition of ARK5 up to 100 uM
T2 sequence (whole entry): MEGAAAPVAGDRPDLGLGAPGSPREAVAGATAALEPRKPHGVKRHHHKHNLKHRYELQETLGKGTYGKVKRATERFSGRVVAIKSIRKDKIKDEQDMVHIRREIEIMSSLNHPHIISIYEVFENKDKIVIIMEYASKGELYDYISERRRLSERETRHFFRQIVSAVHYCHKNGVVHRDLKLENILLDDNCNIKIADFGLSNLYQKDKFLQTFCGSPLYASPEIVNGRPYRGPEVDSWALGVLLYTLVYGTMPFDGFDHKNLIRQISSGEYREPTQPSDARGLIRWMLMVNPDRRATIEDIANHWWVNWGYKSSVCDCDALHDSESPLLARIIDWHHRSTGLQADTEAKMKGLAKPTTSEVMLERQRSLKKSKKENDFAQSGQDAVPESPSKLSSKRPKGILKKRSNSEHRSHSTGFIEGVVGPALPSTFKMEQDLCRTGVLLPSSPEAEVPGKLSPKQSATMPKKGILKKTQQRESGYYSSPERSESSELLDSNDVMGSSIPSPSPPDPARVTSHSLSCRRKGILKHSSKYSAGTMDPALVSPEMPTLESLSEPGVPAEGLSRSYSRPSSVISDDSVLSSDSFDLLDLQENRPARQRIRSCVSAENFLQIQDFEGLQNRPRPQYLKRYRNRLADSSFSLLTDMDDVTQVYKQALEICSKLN

[5] = test system: Serine/threonine-protein kinase B-raf (Homo sapiens), P15056 [V600E]; test: Inhibition of BRAF V600E mutant
[6] = target: T3, Aurora kinase A (Homo sapiens) (UniProt O14965); test: Inhibition of Aurora A up to 100 uM
T3 sequence (whole entry): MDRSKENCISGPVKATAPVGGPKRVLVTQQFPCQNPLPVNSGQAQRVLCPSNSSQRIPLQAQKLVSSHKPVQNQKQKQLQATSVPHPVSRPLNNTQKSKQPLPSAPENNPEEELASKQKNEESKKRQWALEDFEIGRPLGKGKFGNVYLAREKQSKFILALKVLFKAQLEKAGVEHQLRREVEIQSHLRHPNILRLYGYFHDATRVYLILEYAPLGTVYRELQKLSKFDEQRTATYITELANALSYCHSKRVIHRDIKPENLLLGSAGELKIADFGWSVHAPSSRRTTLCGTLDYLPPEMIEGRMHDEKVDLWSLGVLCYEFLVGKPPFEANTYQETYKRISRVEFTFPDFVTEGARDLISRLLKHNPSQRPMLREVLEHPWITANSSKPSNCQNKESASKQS
Outline: (§1)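 Buffer was HEPES-NaOH pH 7.5 with MgCl2, MnCl2, vanadate, DTT, PEG20000 and 1% DMSO. Run 80 min at 30 °C, quenched with 2% H3PO4, NaCl-washed, then scintillation-counted. IC50 fitted from 10 concentrations tested once each.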

[7] = target: Angiopoietin-1 receptor (Homo sapiens, UniProt Q02763); test: Inhibition of TIE2
[8] = target: Aurora kinase B (Homo sapiens, UniProt Q96GD4); test: Inhibition of Aurora B; outline: as §1
[9] = target: Cyclin-dependent kinase 2 (Homo sapiens) (UniProt P24941); test: Inhibition of CDK2/cyclin A up to 100 uM
Outline: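 Buffer was HEPES-NaOH pH 7.5 with MgCl2/MnCl2, vanadate, DTT, PEG20000 and 1% DMSO. Run 80 min at 30 °C, H3PO4 stop, NaCl wash, scintillation read-out. IC50 from 10 concentrations, singlicate.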

[10] = target: Serine/threonine-protein kinase PLK1 (Homo sapiens) (UniProt P53350); test: Inhibition of PLK1 up to 100 uM
Outline: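 Run in HEPES-NaOH pH 7.5 with MgCl2, MnCl2, orthovanadate, DTT, PEG20000 and 1% DMSO at 30 °C for 80 min. IC50 from 10 concentrations, singlicate.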

[11] = target: Hepatocyte growth factor receptor (Homo sapiens) (UniProt P08581); test: Inhibition of MET up to 100 uM
[12] = target: Receptor tyrosine-protein kinase erbB-2 (Homo sapiens, UniProt P04626); test: Inhibition of ERBB2
Outline: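 Buffer: HEPES-NaOH pH 7.5, Mg2+/Mn2+, vanadate, DTT, PEG20000, 1% DMSO. Incubated 30 °C for 80 min, stopped with 2% H3PO4, washed, and scintillation-counted. IC50 from 10 concentrations in singlicate.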

[13] = target: Vascular endothelial growth factor receptor 3 (Homo sapiens, UniProt P35916); test: Inhibition of VEGFR3
[14] = target: Epidermal growth factor receptor (Homo sapiens, UniProt P00533); test: Inhibition of EGFR
[15] = target: Serine/threonine-protein kinase PLK1 (Homo sapiens) (UniProt P53350); test: Inhibition of human PLK1 at 10 uM
[16] = target: Aurora kinase C (Homo sapiens) (UniProt Q9UQB9); test: Inhibition of human aurora C at 10 uM
[17] = target: Mitogen-activated protein kinase 13 (Homo sapiens) (UniProt O15264); test: Inhibition of SAPK4 at 10 uM
[18] = test system: Ribosomal protein S6 kinase beta-1 (Homo sapiens), P23443 [T412E]; test: Inhibition of S6K1 T412E mutant at 10 uM
[19] = organism: Rattus norvegicus; test: Inhibition of rat AMPK at 10 uM
[20] = target: Ribosomal protein S6 kinase alpha-3 (Homo sapiens) (UniProt P51812); test: Inhibition of RSK2 at 10 uM
[21] = target: Serine/threonine-protein kinase N2 (Homo sapiens) (UniProt Q16513); test: Inhibition of PRK2 at 10 uM
[22] = target: Serine/threonine-protein kinase pim-2 (Homo sapiens) (UniProt Q9P1W9); test: Inhibition of PIM2 at 10 uM
[23] = Inhibition of PKA at 10 uM
[24] = target: Calcium/calmodulin-dependent protein kinase kinase 1 (Homo sapiens) (UniProt Q8N5S9); test: Inhibition of human CAMKKalpha at 10 uM
[25] = target: Mitogen-activated protein kinase 10 (Homo sapiens) (UniProt P53779); test: Inhibition of JNK3alpha1 at 10 uM
[26] = target: SRSF protein kinase 1 (Homo sapiens) (UniProt Q96SB4); test: Inhibition of SRPK1 at 10 uM
[27] = target: MAP kinase-interacting serine/threonine-protein kinase 1 (Homo sapiens) (UniProt Q9BUB5); test: Inhibition of MNK1 at 10 uM
[28] = target: T1, Proto-oncogene tyrosine-protein kinase Src; test: Inhibition of SRC up to 100 uM

T1 sequence (P12931 2-536 limits assumed): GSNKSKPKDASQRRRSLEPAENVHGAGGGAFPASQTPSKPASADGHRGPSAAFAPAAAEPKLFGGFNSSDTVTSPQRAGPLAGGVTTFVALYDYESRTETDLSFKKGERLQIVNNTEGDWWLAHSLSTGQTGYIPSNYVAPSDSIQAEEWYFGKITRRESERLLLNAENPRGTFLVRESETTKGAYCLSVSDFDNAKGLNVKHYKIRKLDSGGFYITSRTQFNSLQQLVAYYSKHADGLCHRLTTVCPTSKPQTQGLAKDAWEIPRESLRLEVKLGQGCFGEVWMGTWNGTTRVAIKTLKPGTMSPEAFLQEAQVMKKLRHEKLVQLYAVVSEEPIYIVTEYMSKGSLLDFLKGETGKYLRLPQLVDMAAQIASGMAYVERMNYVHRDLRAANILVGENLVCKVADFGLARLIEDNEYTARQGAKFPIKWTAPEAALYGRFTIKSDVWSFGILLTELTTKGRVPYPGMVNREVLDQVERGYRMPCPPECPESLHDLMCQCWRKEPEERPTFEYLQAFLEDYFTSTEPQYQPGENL
Chain of Epidermal growth factor receptor (P00533 whole entry): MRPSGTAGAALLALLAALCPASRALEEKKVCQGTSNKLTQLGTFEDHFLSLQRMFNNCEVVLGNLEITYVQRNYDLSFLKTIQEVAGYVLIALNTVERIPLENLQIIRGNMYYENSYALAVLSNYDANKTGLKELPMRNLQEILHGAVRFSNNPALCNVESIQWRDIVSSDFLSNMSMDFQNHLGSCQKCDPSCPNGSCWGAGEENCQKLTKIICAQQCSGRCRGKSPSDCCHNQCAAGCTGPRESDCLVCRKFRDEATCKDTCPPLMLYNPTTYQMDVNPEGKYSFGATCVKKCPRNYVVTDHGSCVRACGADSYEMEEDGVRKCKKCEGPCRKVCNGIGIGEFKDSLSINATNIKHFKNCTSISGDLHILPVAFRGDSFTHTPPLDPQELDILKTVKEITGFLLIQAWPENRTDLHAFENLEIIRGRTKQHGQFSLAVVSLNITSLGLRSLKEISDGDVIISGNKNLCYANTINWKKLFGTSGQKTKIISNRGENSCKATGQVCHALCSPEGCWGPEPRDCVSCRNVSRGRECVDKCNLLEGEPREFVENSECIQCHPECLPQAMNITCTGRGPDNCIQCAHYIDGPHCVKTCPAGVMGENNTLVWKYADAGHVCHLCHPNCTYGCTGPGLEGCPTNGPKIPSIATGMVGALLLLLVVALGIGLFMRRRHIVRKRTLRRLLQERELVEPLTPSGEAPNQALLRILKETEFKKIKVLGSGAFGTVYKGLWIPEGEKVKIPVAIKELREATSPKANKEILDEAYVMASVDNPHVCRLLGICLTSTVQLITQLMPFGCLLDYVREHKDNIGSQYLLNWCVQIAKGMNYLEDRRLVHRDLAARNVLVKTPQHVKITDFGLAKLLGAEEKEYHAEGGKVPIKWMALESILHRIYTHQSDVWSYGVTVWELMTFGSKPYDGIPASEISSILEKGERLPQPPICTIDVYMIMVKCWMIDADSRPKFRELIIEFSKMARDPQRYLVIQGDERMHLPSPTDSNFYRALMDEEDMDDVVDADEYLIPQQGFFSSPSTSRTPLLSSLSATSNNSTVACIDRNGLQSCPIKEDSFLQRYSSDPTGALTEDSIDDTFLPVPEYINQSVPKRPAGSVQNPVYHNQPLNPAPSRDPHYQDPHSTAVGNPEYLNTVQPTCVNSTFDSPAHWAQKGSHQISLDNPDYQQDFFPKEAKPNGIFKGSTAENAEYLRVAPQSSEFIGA
Chain of Mitogen-activated protein kinase kinase kinase 8 (Homo sapiens) (P41279 whole entry): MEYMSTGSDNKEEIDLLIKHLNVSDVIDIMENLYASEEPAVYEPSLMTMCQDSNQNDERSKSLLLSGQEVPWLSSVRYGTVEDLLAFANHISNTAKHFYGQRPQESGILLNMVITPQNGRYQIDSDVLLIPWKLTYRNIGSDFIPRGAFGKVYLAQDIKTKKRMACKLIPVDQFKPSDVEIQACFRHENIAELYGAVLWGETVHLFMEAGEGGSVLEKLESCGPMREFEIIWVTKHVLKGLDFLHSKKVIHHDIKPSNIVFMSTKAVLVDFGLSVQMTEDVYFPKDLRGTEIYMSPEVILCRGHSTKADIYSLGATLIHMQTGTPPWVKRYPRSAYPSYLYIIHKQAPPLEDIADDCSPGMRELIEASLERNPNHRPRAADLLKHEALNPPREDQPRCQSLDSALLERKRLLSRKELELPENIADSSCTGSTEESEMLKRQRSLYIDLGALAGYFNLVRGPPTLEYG
Chain of Aurora kinase B (Q96GD4 whole entry): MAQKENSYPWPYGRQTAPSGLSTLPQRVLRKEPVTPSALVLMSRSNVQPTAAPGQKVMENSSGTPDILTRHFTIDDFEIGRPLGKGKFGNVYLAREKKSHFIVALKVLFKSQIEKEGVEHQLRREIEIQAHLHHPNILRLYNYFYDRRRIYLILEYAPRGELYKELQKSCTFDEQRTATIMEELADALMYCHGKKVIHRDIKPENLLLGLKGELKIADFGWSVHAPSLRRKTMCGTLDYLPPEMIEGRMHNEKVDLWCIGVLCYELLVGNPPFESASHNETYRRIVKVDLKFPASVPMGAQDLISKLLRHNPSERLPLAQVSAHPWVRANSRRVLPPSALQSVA
Chain of Vascular endothelial growth factor receptor 3 (P35916 whole entry): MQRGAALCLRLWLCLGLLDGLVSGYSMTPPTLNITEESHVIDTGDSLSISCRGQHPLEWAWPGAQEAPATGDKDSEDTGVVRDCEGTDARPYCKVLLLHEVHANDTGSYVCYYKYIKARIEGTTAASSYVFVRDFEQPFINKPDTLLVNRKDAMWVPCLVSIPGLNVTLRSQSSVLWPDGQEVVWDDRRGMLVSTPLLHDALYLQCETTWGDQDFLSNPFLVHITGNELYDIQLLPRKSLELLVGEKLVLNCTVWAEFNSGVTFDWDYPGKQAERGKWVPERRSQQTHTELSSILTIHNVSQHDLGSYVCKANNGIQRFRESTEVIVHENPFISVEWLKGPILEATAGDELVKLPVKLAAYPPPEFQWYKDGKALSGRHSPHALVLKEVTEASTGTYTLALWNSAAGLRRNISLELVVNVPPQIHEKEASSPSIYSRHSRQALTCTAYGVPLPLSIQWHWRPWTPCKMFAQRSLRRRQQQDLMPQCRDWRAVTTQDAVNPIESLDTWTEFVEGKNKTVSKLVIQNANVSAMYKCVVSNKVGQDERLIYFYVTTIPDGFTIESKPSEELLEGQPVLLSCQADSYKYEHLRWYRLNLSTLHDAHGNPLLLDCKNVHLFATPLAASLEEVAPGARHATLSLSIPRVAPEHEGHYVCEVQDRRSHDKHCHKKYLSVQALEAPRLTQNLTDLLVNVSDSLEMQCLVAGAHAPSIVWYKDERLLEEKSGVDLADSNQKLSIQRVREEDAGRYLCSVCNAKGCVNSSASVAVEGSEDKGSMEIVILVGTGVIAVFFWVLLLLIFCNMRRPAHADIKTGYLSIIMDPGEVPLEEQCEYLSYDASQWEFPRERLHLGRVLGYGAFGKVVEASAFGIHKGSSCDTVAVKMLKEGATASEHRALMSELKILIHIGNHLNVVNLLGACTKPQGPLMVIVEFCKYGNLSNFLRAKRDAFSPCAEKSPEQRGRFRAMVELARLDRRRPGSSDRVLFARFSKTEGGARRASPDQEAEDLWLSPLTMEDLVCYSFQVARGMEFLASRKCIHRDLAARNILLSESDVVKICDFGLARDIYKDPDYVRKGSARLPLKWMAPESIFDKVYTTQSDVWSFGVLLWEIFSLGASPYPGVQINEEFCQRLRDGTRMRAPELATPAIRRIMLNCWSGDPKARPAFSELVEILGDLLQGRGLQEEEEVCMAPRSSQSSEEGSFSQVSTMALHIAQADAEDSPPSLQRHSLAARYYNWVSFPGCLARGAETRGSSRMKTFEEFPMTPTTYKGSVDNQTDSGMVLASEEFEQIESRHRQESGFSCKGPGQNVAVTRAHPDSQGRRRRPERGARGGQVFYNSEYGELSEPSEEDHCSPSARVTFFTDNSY
Chain of Angiopoietin-1 receptor (Q02763 whole entry): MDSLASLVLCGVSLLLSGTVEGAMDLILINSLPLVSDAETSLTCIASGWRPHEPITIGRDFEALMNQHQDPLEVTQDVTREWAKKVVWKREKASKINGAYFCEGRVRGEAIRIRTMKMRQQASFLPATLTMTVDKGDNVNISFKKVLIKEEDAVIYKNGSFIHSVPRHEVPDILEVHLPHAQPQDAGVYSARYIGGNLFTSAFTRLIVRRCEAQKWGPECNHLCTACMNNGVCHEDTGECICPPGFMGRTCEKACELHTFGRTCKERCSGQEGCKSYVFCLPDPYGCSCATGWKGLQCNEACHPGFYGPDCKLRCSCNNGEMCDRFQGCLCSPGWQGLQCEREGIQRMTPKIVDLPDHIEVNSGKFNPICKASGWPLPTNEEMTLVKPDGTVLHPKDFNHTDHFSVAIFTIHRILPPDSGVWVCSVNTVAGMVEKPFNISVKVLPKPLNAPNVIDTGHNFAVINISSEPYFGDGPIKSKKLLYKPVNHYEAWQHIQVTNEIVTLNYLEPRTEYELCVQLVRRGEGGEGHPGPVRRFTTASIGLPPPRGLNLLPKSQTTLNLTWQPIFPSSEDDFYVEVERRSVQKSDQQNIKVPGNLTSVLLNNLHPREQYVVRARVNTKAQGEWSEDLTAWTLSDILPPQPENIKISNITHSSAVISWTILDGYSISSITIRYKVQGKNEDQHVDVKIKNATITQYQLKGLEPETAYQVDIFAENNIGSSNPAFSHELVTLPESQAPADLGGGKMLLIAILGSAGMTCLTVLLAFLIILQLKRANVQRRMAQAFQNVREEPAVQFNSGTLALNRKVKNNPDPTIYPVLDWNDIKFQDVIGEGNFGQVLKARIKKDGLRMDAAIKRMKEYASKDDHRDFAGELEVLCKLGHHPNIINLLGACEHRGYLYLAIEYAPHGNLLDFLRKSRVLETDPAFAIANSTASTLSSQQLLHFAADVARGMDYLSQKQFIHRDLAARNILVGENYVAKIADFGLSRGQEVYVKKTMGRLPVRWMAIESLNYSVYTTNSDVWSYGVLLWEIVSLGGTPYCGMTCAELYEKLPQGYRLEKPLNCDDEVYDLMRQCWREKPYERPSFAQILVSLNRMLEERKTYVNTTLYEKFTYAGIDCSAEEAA

Row | SMILES | inhibition [1] | inhibition [2] | inhibition [3] | inhibition [4] | inhibition [5] | inhibition [6] | inhibition [7] | inhibition [8] | inhibition [9] | inhibition [10] | inhibition [11] | inhibition [12] | inhibition [13] | inhibition [14] | IC50 [3] | IC50 [14] | also measured
1 | Nc1ncnc2ncn(CC(=O)c3ccccc3)c12 | inactive | inactive | inactive | inactive | inactive | inactive | inactive | inactive | inactive | inactive | inactive | inactive |  |  |  |  | 
2 | CN(C)c1ncnc2c1ncn2CC(=O)c1c[nH]c2ccccc12 | inactive | inactive | inactive | inactive | inactive | inactive | inactive | inactive | inactive | inactive | inactive | inactive | inactive | inactive |  |  | 
3 | COc1ncnc2ncn(CC(=O)c3ccccc3)c12 | inactive | inactive | inactive | inactive | inactive | inactive | inactive | inactive | inactive | inactive | inactive | inactive | inactive | inactive |  |  | 
4 | Nc1ncnc2c1ncn2CC(=O)c1cccnc1 | inactive |  |  | inactive | inactive | inactive | inactive | inactive | inactive | inactive | inactive | inactive | inactive |  | 58 µM | 93 µM | IC50 [2]: 75 µM
5 | Nc1ncnc2ncn(CC(=O)c3c[nH]c4ccccc34)c12 | inactive |  |  | inactive | inactive | inactive |  | inactive | inactive | inactive | inactive | inactive | inactive |  | 30 µM |  | inhibition [15]: inactive; inhibition [16]: inactive; inhibition [17]: inactive; inhibition [18]: inactive; inhibition [19]: inactive; inhibition [20]: inactive; inhibition [21]: inactive; inhibition [22]: inactive; inhibition [23]: inactive; inhibition [24]: inactive; IC50 [7]: 95 µM; inhibition [25]: inactive; inhibition [26]: inactive; inhibition [27]: inactive
6 | Nc1ncnc2c1ncn2CC(=O)c1ccccc1 | inactive |  |  | inactive | inactive | inactive |  | inactive | inactive | inactive | inactive |  | inactive |  |  | 75 µM | inhibition [28]: inactive
7 | COc1ncnc2c1ncn2CC(=O)c1ccccc1 | inactive | inactive |  | inactive | inactive | inactive | inactive | inactive | inactive | inactive | inactive | inactive |  | inactive | 25 µM |  | IC50 [13]: 45 µM
8 | Nc1ncnc2c1ncn2CC(=O)c1c[nH]c2ccccc12 | inactive | inactive |  | inactive |  | inactive |  |  | inactive | inactive | inactive |  | inactive |  | 81 µM | 35 µM | IC50 [7]: 85 µM; IC50 [8]: 69 µM; inhibition [27]: 73%; IC50 [12]: 95 µM
9 | Nc1ncnc2c1ncn2CC(=O)c1ccccn1 | inactive | inactive | inactive | inactive | inactive | inactive | inactive | inactive | inactive | inactive | inactive | inactive | inactive |  |  | 89 µM | 
